# Results gathered from unrelated publications.
# Lines come from different studies, so protocols differ.
# Oprk1: Kappa-type opioid receptor (Oprk1, Mus musculus, UniProt P33534)
# BCHE: Cholinesterase (BCHE, Homo sapiens, UniProt P06276)
SMILES,target,read-out,mode,technique,quantity,value
CC(=O)N[C@H]1[C@@H](O[C@@H]2O[C@H](C[C@@H](O)[C@H]3O[C@@H](n4ccc(=O)[nH]c4=O)[C@H](O)[C@@H]3O)[C@H](O)[C@H](O)[C@H]2NC(=O)/C=C/CCCCCCCCCC(C)C)O[C@H](CO)[C@@H](O)[C@@H]1O,"UDP-N-acetylglucosamine--dolichyl-phosphate N-acetylglucosaminephosphotransferase (Homo sapiens, UniProt Q9H3H5)",enzyme activity,inhibitor,,IC50,1530 nM
CCCC[C@H](NC(C)=O)C(=O)N[C@H]1CC(=O)NCCCC[C@@H](C(=O)N2CCC[C@@H]2C(=O)N[C@@H](C(=O)N2CCC[C@@H]2C(N)=O)C(C)C)NC(=O)[C@H](Cc2c[nH]c3ccccc23)NC(=O)[C@H](CCCNC(=N)N)NC(=O)[C@@H](Cc2ccccc2)NC(=O)[C@@H]2CCCN2C1=O,"Melanocortin receptor 4 (MC4R, Homo sapiens, UniProt P32245)",cAMP,agonist,,EC50,0.89 nM
Cn1cc2cc(C(F)(F)c3nnc4ccc(-c5cnn(C6CC6)c5)nn34)c(F)cc2n1,"Fibroblast growth factor receptor 4 (FGFR4, Homo sapiens, UniProt P22455)",enzyme activity,inhibitor,ADP detection,IC50,> 1000 nM
CC(C)[C@H](CN1CCc2ccccc2C1)NC(=O)c1cccc(-c2cccc(O)c2)c1,Oprk1,ligand displacement,,radioligand,Ki,870 nM
CC(C)c1cc2c(c(O)c1O)[C@@]13CCCC(C)(C)[C@@H]1[C@H](OC3=O)[C@H]2O,BCHE,enzyme activity,inhibitor,absorbance,Ki,0.2 nM
C=CCOc1ccc(C(=O)/C=C/c2cccc(F)c2)c(OS(C)(=O)=O)c1I,BCHE,enzyme activity,inhibitor,,IC50,19200 nM
C=CCc1ccc(O)c(-c2cc(CC=C)ccc2O)c1,BCHE,enzyme activity,inhibitor,Ellman,IC50,> 100000 nM
CCOC(=O)c1ccc(OC(=O)CCCCCN=C(N)N)cc1,"Plasma kallikrein (KLKB1, Homo sapiens, UniProt P03952)",enzyme activity,inhibitor,,IC50,86.4 nM
C=CCOc1ccc(C(=O)/C=C/c2ccc(OC)cc2)c(OS(C)(=O)=O)c1I,BCHE,enzyme activity,inhibitor,,IC50,53800 nM
COc1c2c(cc3c1-c1c(cc4c(c1OC)OCO4)C[C@H](C)[C@H](C)C3)OCO2,"Cocaine esterase (CES2, Homo sapiens, UniProt O00748)",enzyme activity,inhibitor,fluorescence,IC50,1340 nM
CC(C)c1cc2c(c(O)c1O)[C@@]1(C(=O)O)CCCC(C)(C)[C@@H]1CC2,BCHE,enzyme activity,inhibitor,,IC50,0.66 nM
COc1cc(/C=C/C(=O)O)ccc1OCc1cn(CC(=O)Nc2ccc(Cl)cc2Cl)nn1,BCHE,enzyme activity,inhibitor,Ellman,IC50,12000 nM
CC(C)c1cc2c(c(O)c1O)[C@@]13CCCC(C)(C)[C@@H]1[C@@H](O)[C@@H]2OC3=O,BCHE,enzyme activity,inhibitor,absorbance,Ki,0.33 nM
C=CCOc1ccc(C(=O)/C=C/c2ccc(OC)cc2)c(O)c1I,BCHE,enzyme activity,inhibitor,,IC50,22400 nM
CC(C)[C@H](CN1CCc2ccccc2C1)NC(=O)Cc1c[nH]c2ccccc12,Oprk1,ligand displacement,,radioligand,Ki,2810 nM
C=CCOc1ccc(C(=O)/C=C/c2cccc(F)c2)c(OS(=O)(=O)c2ccc(F)cc2)c1I,BCHE,enzyme activity,inhibitor,,IC50,30200 nM
CC(C)c1cc2c(c(O)c1O)[C@@]13CCCC(C)(C)[C@@H]1C[C@@H]2OC3=O,BCHE,enzyme activity,inhibitor,absorbance,Ki,0.3 nM
